Entries after “also recorded” stand apart in the source; their conditions may differ. Each block holds one compound with its values, some of them ahead of it.
Columns and labels:
[1] = target: T1, human GPR119 (Homo sapiens, UniProt Q8TDV5); test: cAMP accumulation assay; format: cell-based
T1 sequence (Q8TDV5 1-335): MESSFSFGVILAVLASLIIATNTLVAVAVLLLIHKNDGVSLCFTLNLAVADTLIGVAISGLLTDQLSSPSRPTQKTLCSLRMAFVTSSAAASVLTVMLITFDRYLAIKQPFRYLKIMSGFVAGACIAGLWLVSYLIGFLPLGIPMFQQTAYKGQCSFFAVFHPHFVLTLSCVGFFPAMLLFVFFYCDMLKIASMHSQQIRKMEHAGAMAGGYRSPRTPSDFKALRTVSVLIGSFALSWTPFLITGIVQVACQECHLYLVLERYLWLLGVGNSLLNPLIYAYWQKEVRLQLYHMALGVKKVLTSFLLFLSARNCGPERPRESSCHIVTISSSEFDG
How it was run: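 CHO-K1 cells carry doxycycline-inducible human GPR119 and a CRE-driven beta-lactamase reporter. Cells were seeded at 10⁴ cells/well, induced with doxycycline 1 ug/mL, and treated 5 h with test compound at varying concentrations (DMSO stocks diluted in medium). cAMP was read by ratiometric FRET beta-lactamase substrate, in triplicate per concentration, from ≥3 independent experiments.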

[2] = Cytotoxicity assay; format: cell-based; details: mouse, GLUTag L cells
How it was run: (§1)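 MTT assay. Cells were seeded at 2–3×10⁴ cells/well and cultured 24 h. Test compound was added at a final 0.1–100 μM for 48 h. MTT (5 mg in PBS, pH 7.2) was added for 4 h at 37°C, then DMSO. Absorbance was read at 540 nm; % viability = treated/untreated absorbance ×100; n=3.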

[3] = Cytotoxicity assay; format: cell-based; details: human, HepG2 cells
How it was run: as §1

[4] = tested on: HIT-T15, GLUTag, and HepG2; test: Cytotoxicity assay; format: cell-based; details: MTT, 48 h
How it was run: as §1

[5] = tested on: GLUTag cells; test: GLP-1 release assay; format: cell-based, murine
How it was run: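 GLUTag cells (DMEM, 10% FBS) were seeded at 10⁵ cells/well and grown 48 h. They were washed twice with serum-free DMEM, then exposed to 0.1 uM test compound in serum-free DMEM at 37°C for 120 min. Supernatant was clarified by 5-min centrifugation, and GLP-1 was measured by ELISA in triplicate.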

[6] = tested on: HIT-T15 cells; test: Insulin release assay; format: cell-based, hamster
How it was run: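 HIT-T15 cells were seeded at 2×10⁵ cells/well and grown 48 h. They were washed in Krebs-Ringer bicarbonate buffer (pH 7.4, 0.2% BSA) and preincubated 60 min at 37°C with 5 mM glucose. Stimulation was with 0.1 uM test compound at 15 mM glucose, 60 min, 37°C; GSIS used 100 nM at 0, 3 and 15 mM glucose, 1 h. Supernatant insulin was measured by ELISA in triplicate.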

[7] = Pharmacokinetics of YH18968 in normal mice; format: in vivo, C57BL/6J mice; details: male, C57BL/6J, mouse, plasma
How it was run: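 Overnight-fasted 8-week-old male C57BL/6J mice, with free access to water, received 1 mg/kg iv via tail vein or oral doses of 1, 10 and 100 mg/kg as a suspension in 0.5% methyl cellulose; n=2 per time point. Plasma underwent protein precipitation and LC-MS/MS quantification. Parameters, including F, came from non-compartmental analysis.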

[8] = tested on: normal C57BL/6J mice; test: Oral glucose tolerance test, single administration in normal mice; format: in vivo
[9] = tested on: normal C57BL/6J mice; test: Blood active GLP-1 levels after single oral administration in normal mice; format: in vivo; details: 10 mg/kg oral, 30 minutes after administration, overnight-fasted mice
How it was run: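 Overnight-fasted male C57BL/6J mice (n=6) got a single oral dose of test compound, alone or with linagliptin (1 mg/kg). The control got 0.5% methyl cellulose vehicle. Blood was drawn 30 min after dosing, and active GLP-1 was measured against the vehicle group.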

[10] = tested on: DIO mice; test: Oral glucose tolerance test, repeat administration for 4 weeks in DIO mice; format: in vivo
How it was run: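 17-week-old male DIO mice were dosed orally once daily for 4 weeks with vehicle (0.5% methyl cellulose), test compound, MBX2982 10 mg/kg, linagliptin 1 mg/kg, or combinations. OGTT was run on days 1 and 29 in overnight-fasted mice: dose, then an oral 2 g/kg glucose bolus 30 min later. Tail-vein glucose was read by glucometer at 0–120 min, and AUC0–2h was calculated.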

[11] = Aqueous solubility in the buffer; format: physicochemical

Compound: CCc1cnc(N2CCC(c3nc(COc4ccc(-n5cnnn5)cc4)cs3)CC2)nc1 [MBX2982, reference compound]
EC50 [1]: 11.2 nM | CC50 at 48 h [2]: 12200 nM | CC50 at 48 h [3]: 15900 nM | concentration up to which cytotoxicity was not observed [4]: 1000 nM

EC50 [1]: 2.8 nM | potency on human GPR119 relative to MBX2982 ([1]; more potent than MBX2982 (EC50 11.2 nM, same assay)): approximately 4 fold | potency of human GPR119 activation relative to MBX2982 ([1]; more potent than the reported effect of MBX2982 (EC50 8.33 nM, HEK293)): approximately 3 fold | EC50 ([5]; Mus musculus, GLUTag, read-out: EC50, GLP-1 secretion): 0.1 nM | AUC(0-inf) ([7]; iv, 1 mg/kg): 1620 ng·h/mL | AUC(0-t) ([7]; iv, 1 mg/kg): 1380 ng·h/mL | MRT ([7]; iv, 1 mg/kg): 3.4 h | Vd ([7]; iv, 1 mg/kg): 2.11 L/kg | clearance ([7]; iv, 1 mg/kg): 10.3 mL/min/kg | Tmax ([7]; po): 0.5 h | bioavailability ([7]; po): 4.8 to 40% | AUC(0-inf) ([7]; po, 1 mg/kg): 720 ng·h/mL | AUC(0-t) ([7]; po, 1 mg/kg): 550 ng·h/mL | Cmax ([7]; po, 1 mg/kg): 169 ng/mL | Tmax ([7]; po, 1 mg/kg): 0.5 h | bioavailability ([7]; po, 1 mg/kg): 40% | half-life ([7]; po, 1 mg/kg): 3.1 h | AUC(0-inf) ([7]; po, 10 mg/kg): 2960 ng·h/mL | AUC(0-t) ([7]; po, 10 mg/kg): 2470 ng·h/mL | Cmax ([7]; po, 10 mg/kg): 760 ng/mL | Tmax ([7]; po, 10 mg/kg): 0.5 h | bioavailability ([7]; po, 10 mg/kg): 18% | half-life ([7]; po, 10 mg/kg): 2.6 h | AUC(0-inf) ([7]; po, 100 mg/kg): 15800 ng·h/mL | AUC(0-t) ([7]; po, 100 mg/kg): 6540 ng·h/mL | Cmax ([7]; po, 100 mg/kg): 1470 ng/mL | Tmax ([7]; po, 100 mg/kg): 0.5 h | bioavailability ([7]; po, 100 mg/kg): 4.8% | half-life ([7]; po, 100 mg/kg): 9.2 h | aqueous solubility [11]: poor
Compound: CC(C)c1nc(N2CCN(c3ncc(-c4ccc(-n5cnn([C@H]6CCOC6)c5=O)c(F)c4)cc3C#N)CC2)no1 [YH18968, (S)-5-(3-fluoro-4-(5-oxo-1-(tetrahydrofuran-3-yl)-1,5-dihydro-4H-1,2,4-triazol-4-yl)phenyl)-2-(4-(5-isopropyl-1,2,4-oxadiazol-3-yl)piperazin-1-yl)nicotinonitrile]
GLP-1 secretion ([5]; GLUTag cell, 0.1 uM, 120 min): 2.3 fold | glucose-stimulated insulin secretion (GSIS) ([6]; 100 nM, 3 and 15 mM glucose, 1 h): enhanced in a glucose-dependent manner | insulin release without glucose ([6]; 100 nM, cells incubated without glucose, 1 h): no effect | insulin secretion ([6]; HIT-T15 cell, 0.1 uM, 15 mM glucose, 60 min): 1.9 fold | concentration up to which cytotoxicity was not observed [4]: 5000 nM | AUC for blood glucose in OGTT versus vehicle control ([8]; single oral 0.1, 1, and 10 mg/kg, dose-dependent): significantly lowered | glucose lowering effect compared with 30 mg/kg of MBX2982 ([8]; single oral 1 and 10 mg/kg): more potent glucose lowering effects | increase of active GLP-1 levels compared to the vehicle control [9]: 2.7 fold | AUC for blood glucose in OGTT versus vehicle control, day 1 ([10]; 1 mg/kg oral once daily, day 1, DIO mice): significantly lowered; also recorded: significant decrease | glucose lowering effect compared with 10 mg/kg of MBX2982, day 1 ([10]; 1 mg/kg oral, day 1, DIO mice): more potent glucose lowering effect

Compound: CC#CCn1c(N2CCC[C@@H](N)C2)nc2c1c(=O)n(Cc1nc(C)c3ccccc3n1)c(=O)n2C [linagliptin, reference compound]
AUC blood glucose level in OGTT ([10]; 1 mg/kg of linagliptin, DIO mice): near normal range

Source: paper PMC5839499 (Biomolecules & Therapeutics, 2018)
